From paper PMC12634867 (Neoplasia (New York, N.Y.), 2025)
Like-named read-outs stand apart in the source and are kept apart here.

Key:
[1] = system: CBA/CaJ mice; assay: multi-cycle cisplatin ototoxicity mouse model, DPOAE; format: in vivo; settings: any combination group
[2] = system: CBA/CaJ mice; assay: multi-cycle cisplatin ototoxicity mouse model, survival and general condition; format: in vivo
[3] = system: phosphorylated Rb; settings: cited from earlier work
[4] = system: FVB mice; settings: cited from earlier work
[5] = system: cochlear explants; settings: read-out: EC50 in cochlear explants; protection against cisplatin; cited from earlier work
[6] = system: CBA/CaJ mice; assay: multi-cycle cisplatin ototoxicity mouse model, ABR; format: in vivo
[7] = system: NCCIT cells; assay: NCCIT cell confluence; format: cell-based, human; settings: for IC50: read-out: IC50, NCCIT cells
[8] = cited from earlier work
[9] = single dose, healthy male volunteers; cited from earlier work
[10] = system: CBA/CaJ mice; assay: multi-cycle cisplatin ototoxicity mouse model, hair cell counts; format: in vivo
[11] = system: cyclin B1/CDK1; settings: read-out: in vitro IC50 against cyclin B1/CDK1; cited from earlier work
[12] = system: NCCIT tumor-bearing SCID mice; assay: NCCIT xenograft mouse model; format: in vivo
How it was run: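 Male SCID mice aged 12 wk were implanted s.c. with 1 × 10⁷ NCCIT cells in 1:1 Matrigel. At mean tumor size ~100 mm³, they were randomized into four groups (n = 10). […] Oral test compound or vehicle (10% DMSO/5% Tween-80/40% PEG-300/45% saline) was given b.i.d. on days 1–3. Cycles lasted 7 days, three in all. Caliper volumes normalized to baseline; two-way ANOVA with Tukey.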

[13] = plasma pharmacokinetics of single oral AZD5438 dosing in mice; format: in vivo; settings: CBA, mouse, 37.5 mg/kg
[14] = system: SEM-1 cells; assay: MTT cell viability, SEM-1; format: cell-based; settings: ∼0.02-100 μM AZD5438 together with cisplatin, 24 h MTT
[15] = system: noise-induced hearing loss (NIHL) model; settings: cited from earlier work
[16] = system: cyclin E/CDK2; settings: read-out: in vitro IC50 against cyclin E/CDK2; cited from earlier work
[17] = system: JKT1 cells; assay: MTT cell viability, JKT1; format: cell-based; settings: ∼0.02-100 μM AZD5438 together with cisplatin, 24 h MTT
[18] = system: mice; settings: cited from earlier work
[19] = system: cyclin A/CDK2; settings: read-out: in vitro IC50 against cyclin A/CDK2; cited from earlier work
[20] = system: cyclin D1/CDK4; settings: read-out: in vitro IC50 against cyclin D1/CDK4; cited from earlier work
[21] = system: IMR-32, SH-SY5Y, SKN-AS, SHP-77, H115, A549, Kelly, JKT1, NCCIT; settings: neuroblastoma, lung and testicular origins; cited from earlier work
[22] = cited from earlier work; remark: listed apart in the source
[23] = clinical phase I tolerability, cancer patients; format: in vivo, human
[24] = system: CBA/CaJ model; settings: CBA/CaJ model and retrospective human study; cited from earlier work

Cc1ncc(-c2ccnc(Nc3ccc(S(C)(=O)=O)cc3)n2)n1C(C)C [AZD5438]
DPOAE amplitudes input and output analysis, protection vs cisplatin only [1]: no significant protection
DPOAE thresholds and amplitudes, protection vs cisplatin only [1]: no significant protection
adverse effects based on body weight or behavior ([2]; co-treated animals (Fig. 2, Fig. 3)): no significant adverse effects
mortality during the entire experiments ([2]; multi-cycle cisplatin + AZD5438 b.i.d.): Only a few mice mostly in the cisplatin + 37.5 mg/kg AZD5438 group died
time after administration within which phosphorylated Rb was modulated [3]: 1 to 3 h
protection against CIHL ([4]; oral 75 mg/kg once daily for three days): significantly protected against CIHL at 32 kHz
cisplatin-induced hearing loss (ABR thresholds at 32 kHz) ([4]; transtympanic 50 µM, one hour before and 24 h after cisplatin): significantly attenuated cisplatin-induced hearing loss
EC50 [5]: 5 nM
ABR wave 1 amplitudes, protection vs cisplatin only ([6]; any combination group): no significant protection
ABR wave 1 latency, improvement vs cisplatin only ([6]; combination groups, all levels at 8 and 16 kHz): did not reveal significant improvements
IC50 ([7]; Homo sapiens, NCCIT, 40 h): 1380 nM
cell death of combination vs either drug alone ([7]; cisplatin 5 μM + AZD5438 3 μM, 40 h): significantly higher cell death
dose-dependent linear Cmax values ([8]; oral, animal and human studies): 5 to 1,000 ng/mL
Tmax ([8]; plasma, single oral dose): 30 to 180 min
maximum tolerated dose (MTD) [9]: 80 mg
reduction of cisplatin-induced outer hair cell loss ([10]; AZD5438 co-treated groups, 32 kHz region): did not significantly reduce cisplatin-induced outer hair cell loss
inner hair cell loss ([10]; all groups): none of the groups caused any inner hair cell loss
IC50 [11]: 16 nM
tumor volume, cisplatin + AZD5438 vs cisplatin only ([12]; 9.4 mg/kg b.i.d. oral + cisplatin 3 mg/kg): no significant differences
tumor volume ([12]; AZD5438 only, 9.4 mg/kg b.i.d. oral, vs vehicle): increased at similar rates
body weight ([12]; cisplatin + AZD5438 vs cisplatin only): trend of body weight loss more than the cisplatin only group, although insignificantly
survival ([12]; combination group and AZD5438 only group, 9.4 mg/kg b.i.d.): several deaths occurred
Cmax [13]: 1470 ± 916 ng/mL
concentration at 2 h [13]: 621 ± 305 ng/mL
concentration at 3 h [13]: 510 ± 135 ng/mL
interference with cisplatin tumor cell loss, SEM-1 [14]: no substantial interferences
protection in NIHL model, co-treatment with dabrafenib ([15]; AZD5438 and dabrafenib, preservation at 8, 16 and 32 kHz): enhanced protection
auditory thresholds in NIHL model ([15]; oral 75 mg/kg): improved auditory thresholds at 8 and 16 kHz
IC50 [16]: 6 nM
interference with cisplatin tumor cell loss, JKT1 [17]: no substantial interferences
cisplatin-induced nephrotoxicity [18]: protected against cisplatin-induced nephrotoxicity
IC50 [19]: 45 nM
IC50 [20]: 450 nM
interference with cisplatin's tumor killing in nine cancer cell lines [21]: does not interfere
well tolerated dose ([22]; cancer patient cohort, QID one day weekly): ≤ 90 mg
non-tolerated dose (NTD) ([22]; cancer patients, four times (QID) for one day per week): > 90 mg
non-tolerated dose (NTD) ([22]; cancer patients, four times daily for at least 14 and 28 consecutive days): 40 mg
adverse events ([22]; continuous dosing, 40 mg QID, cancer patients): gastrointestinal in origin, including profound anorexia and fatigue in some patients, accompanied by nausea and vomiting
estimated MTD ([23]; cancer patients, four times daily (QID), conjectured from NTDs): 20 to 90 mg
human equivalent (tolerated) mouse dose ([23]; extrapolated from tolerated Cmax): ≤ 9.4 mg/kg
Cmax ([23]; human, plasma, oral): < 300 ng/mL

CC(C)c1c(C(=O)Nc2ccccc2)c(-c2ccccc2)c(-c2ccc(F)cc2)n1CC[C@@H](O)C[C@@H](O)CC(=O)O [atorvastatin]
auditory protection [24]: 5–8 dB

N.N.[Cl][Pt][Cl] [cisplatin, cis-diamminedichloroplatinum (II)]
auditory threshold elevations ([4]; single IP cisplatin 30 mg/kg, 8, 16 and 32 kHz): 5–20 dB
IC50 ([7]; single agent, confluency over 40 h): 9000 nM
tumor volume ([12]; cisplatin only, 3 mg/kg, two days per week): completely obliterated the tumor volumes
